Assay results published in ChEMBL document CHEMBL2331542, “Synthesis and in vitro antibacterial activity of quinolone/naphthyridone derivatives containing 3-alkoxyimino-4-(methyl)aminopiperidine scaffolds” (2013).
Converted amounts (≈) assume the structure as drawn.

Test system: Escherichia coli
Experiment: Antibacterial activity against extended-spectrum beta-lactamase-producing Escherichia coli isolate 12-4
Assay type: functional
Summary of the method: (§1)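 MIC determined in vitro by a standard technique and defined as the lowest compound concentration giving complete inhibition of bacterial growth. The Gram-positive and Gram-negative panels were tested alongside gemifloxacin, levofloxacin and ciprofloxacin reference drugs.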

SMILES | MIC
CO/N=C1\CN(c2c(F)cc3c(=O)c(C(=O)O)cn4c3c2OC[C@@H]4C)CCC1N (stereo partly specified) | 16 µg/mL (≈ 39.6 µM)

Test system: Escherichia coli
Experiment: Antibacterial activity against extended-spectrum beta-lactamase-producing Escherichia coli isolate 12-2
Assay type: functional
Summary of the method: as §1

SMILES | MIC
CO/N=C1\CN(c2c(F)cc3c(=O)c(C(=O)O)cn4c3c2OC[C@@H]4C)CCC1N (stereo partly specified) | > 128 µg/mL

Test system: Escherichia coli
Experiment: Antibacterial activity against extended-spectrum beta-lactamase-producing Escherichia coli isolate 12-1
Assay type: functional
Summary of the method: as §1

SMILES | MIC
CO/N=C1\CN(c2c(F)cc3c(=O)c(C(=O)O)cn4c3c2OC[C@@H]4C)CCC1N (stereo partly specified) | 128 µg/mL (≈ 317 µM)

Test system: Escherichia coli
Experiment: Antibacterial activity against Escherichia coli isolate 12-5
Assay type: functional
Summary of the method: as §1

SMILES | MIC
CO/N=C1\CN(c2c(F)cc3c(=O)c(C(=O)O)cn4c3c2OC[C@@H]4C)CCC1N (stereo partly specified) | 128 µg/mL (≈ 317 µM)

Test system: Escherichia coli
Experiment: Antibacterial activity against Escherichia coli isolate 12-4
Assay type: functional
Summary of the method: as §1

SMILES | MIC
CO/N=C1\CN(c2c(F)cc3c(=O)c(C(=O)O)cn4c3c2OC[C@@H]4C)CCC1N (stereo partly specified) | > 128 µg/mL

Test system: Escherichia coli
Experiment: Antibacterial activity against Escherichia coli isolate 12-1
Assay type: functional
Summary of the method: as §1

SMILES | MIC
CO/N=C1\CN(c2c(F)cc3c(=O)c(C(=O)O)cn4c3c2OC[C@@H]4C)CCC1N (stereo partly specified) | 4 µg/mL (≈ 9.89 µM)

Test system: Escherichia coli
Experiment: Antibacterial activity against Escherichia coli ATCC 25922
Assay type: functional
Summary of the method: as §1

SMILES | MIC
CO/N=C1\CN(c2c(F)cc3c(=O)c(C(=O)O)cn4c3c2OC[C@@H]4C)CCC1N (stereo partly specified) | 8 µg/mL (≈ 19.8 µM)

Test system: Streptococcus pneumoniae
Experiment: Antibacterial activity against Streptococcus pneumoniae isolate 12-5
Assay type: functional
Summary of the method: as §1

SMILES | MIC
CO/N=C1\CN(c2c(F)cc3c(=O)c(C(=O)O)cn4c3c2OC[C@@H]4C)CCC1N (stereo partly specified) | 0.5 µg/mL (≈ 1.24 µM)

Test system: Streptococcus pneumoniae
Experiment: Antibacterial activity against Streptococcus pneumoniae isolate 12-2
Assay type: functional
Summary of the method: as §1

SMILES | MIC
CO/N=C1\CN(c2c(F)cc3c(=O)c(C(=O)O)cn4c3c2OC[C@@H]4C)CCC1N (stereo partly specified) | 0.5 µg/mL (≈ 1.24 µM)

Test system: Staphylococcus epidermidis
Experiment: Antibacterial activity against methicillin-resistant Staphylococcus epidermidis isolate 12-35
Assay type: functional
Summary of the method: (§2)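 MIC determined in vitro by standard techniques, defined as the lowest compound concentration giving complete inhibition of bacterial growth. Gemifloxacin, levofloxacin and ciprofloxacin were tested alongside as reference drugs.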

SMILES | MIC
CO/N=C1\CN(c2c(F)cc3c(=O)c(C(=O)O)cn4c3c2OC[C@@H]4C)CCC1N (stereo partly specified) | 0.5 µg/mL (≈ 1.24 µM)

Test system: Staphylococcus epidermidis
Experiment: Antibacterial activity against methicillin-resistant Staphylococcus epidermidis isolate 12-33
Assay type: functional
Summary of the method: as §2

SMILES | MIC
CO/N=C1\CN(c2c(F)cc3c(=O)c(C(=O)O)cn4c3c2OC[C@@H]4C)CCC1N (stereo partly specified) | 0.5 µg/mL (≈ 1.24 µM)

Test system: Staphylococcus epidermidis
Experiment: Antibacterial activity against methicillin-resistant Staphylococcus epidermidis isolate 12-5
Assay type: functional
Summary of the method: as §2

SMILES | MIC
CO/N=C1\CN(c2c(F)cc3c(=O)c(C(=O)O)cn4c3c2OC[C@@H]4C)CCC1N (stereo partly specified) | 0.5 µg/mL (≈ 1.24 µM)

Test system: Staphylococcus epidermidis
Experiment: Antibacterial activity against methicillin-sensitive Staphylococcus epidermidis isolate 12-3
Assay type: functional
Summary of the method: as §1

SMILES | MIC
CO/N=C1\CN(c2c(F)cc3c(=O)c(C(=O)O)cn4c3c2OC[C@@H]4C)CCC1N (stereo partly specified) | 0.5 µg/mL (≈ 1.24 µM)

Test system: Staphylococcus epidermidis
Experiment: Antibacterial activity against methicillin-sensitive Staphylococcus epidermidis isolate 12-2
Assay type: functional
Summary of the method: as §1

SMILES | MIC
CO/N=C1\CN(c2c(F)cc3c(=O)c(C(=O)O)cn4c3c2OC[C@@H]4C)CCC1N (stereo partly specified) | 1 µg/mL (≈ 2.47 µM)

Test system: Staphylococcus epidermidis
Experiment: Antibacterial activity against methicillin-sensitive Staphylococcus epidermidis isolate 12-1
Assay type: functional
Summary of the method: as §1

SMILES | MIC
CO/N=C1\CN(c2c(F)cc3c(=O)c(C(=O)O)cn4c3c2OC[C@@H]4C)CCC1N (stereo partly specified) | 0.5 µg/mL (≈ 1.24 µM)

Test system: Staphylococcus aureus
Experiment: Antibacterial activity against methicillin-resistant Staphylococcus aureus isolate 12-15
Assay type: functional
Summary of the method: as §2

SMILES | MIC
CO/N=C1\CN(c2c(F)cc3c(=O)c(C(=O)O)cn4c3c2OC[C@@H]4C)CCC1N (stereo partly specified) | 1 µg/mL (≈ 2.47 µM)

Test system: Staphylococcus aureus
Experiment: Antibacterial activity against methicillin-resistant Staphylococcus aureus isolate 12-13
Assay type: functional
Summary of the method: as §2

SMILES | MIC
CO/N=C1\CN(c2c(F)cc3c(=O)c(C(=O)O)cn4c3c2OC[C@@H]4C)CCC1N (stereo partly specified) | 1 µg/mL (≈ 2.47 µM)

Test system: Staphylococcus aureus
Experiment: Antibacterial activity against methicillin-resistant Staphylococcus aureus isolate 12-3
Assay type: functional
Summary of the method: as §2

SMILES | MIC
CO/N=C1\CN(c2c(F)cc3c(=O)c(C(=O)O)cn4c3c2OC[C@@H]4C)CCC1N (stereo partly specified) | 1 µg/mL (≈ 2.47 µM)

Test system: Staphylococcus aureus
Experiment: Antibacterial activity against methicillin-sensitive Staphylococcus aureus isolate 12-10
Assay type: functional
Summary of the method: as §1

SMILES | MIC
CO/N=C1\CN(c2c(F)cc3c(=O)c(C(=O)O)cn4c3c2OC[C@@H]4C)CCC1N (stereo partly specified) | 0.25 µg/mL (≈ 0.618 µM)

Test system: Staphylococcus aureus
Experiment: Antibacterial activity against methicillin-sensitive Staphylococcus aureus isolate 12-7
Assay type: functional
Summary of the method: as §1

SMILES | MIC
CO/N=C1\CN(c2c(F)cc3c(=O)c(C(=O)O)cn4c3c2OC[C@@H]4C)CCC1N (stereo partly specified) | 64 µg/mL (≈ 158 µM)

Test system: Staphylococcus aureus
Experiment: Antibacterial activity against methicillin-sensitive Staphylococcus aureus isolate 12-6
Assay type: functional
Summary of the method: as §1

SMILES | MIC
CO/N=C1\CN(c2c(F)cc3c(=O)c(C(=O)O)cn4c3c2OC[C@@H]4C)CCC1N (stereo partly specified) | 0.5 µg/mL (≈ 1.24 µM)

Test system: Staphylococcus aureus
Experiment: Antibacterial activity against Staphylococcus aureus […]
Assay type: functional
Summary of the method: as §1

SMILES | MIC
CO/N=C1\CN(c2c(F)cc3c(=O)c(C(=O)O)cn4c3c2OC[C@@H]4C)CCC1N (stereo partly specified) | 0.5 µg/mL (≈ 1.24 µM)

Test system: Pseudomonas aeruginosa
Experiment: Antibacterial activity against Pseudomonas aeruginosa isolate 12-2
Assay type: functional
Summary of the method: as §1

SMILES | MIC
CO/N=C1\CN(c2c(F)cc3c(=O)c(C(=O)O)cn4c3c2OC[C@@H]4C)CCC1N (stereo partly specified) | 16 µg/mL (≈ 39.6 µM)

Test system: Pseudomonas aeruginosa
Experiment: Antibacterial activity against Pseudomonas aeruginosa isolate 12-1
Assay type: functional
Summary of the method: as §1

SMILES | MIC
CO/N=C1\CN(c2c(F)cc3c(=O)c(C(=O)O)cn4c3c2OC[C@@H]4C)CCC1N (stereo partly specified) | 16 µg/mL (≈ 39.6 µM)

Test system: Pseudomonas aeruginosa
Experiment: Antibacterial activity against Pseudomonas aeruginosa ATCC 27853
Assay type: functional
Summary of the method: as §1

SMILES | MIC
CO/N=C1\CN(c2c(F)cc3c(=O)c(C(=O)O)cn4c3c2OC[C@@H]4C)CCC1N (stereo partly specified) | 32 µg/mL (≈ 79.1 µM)

Test system: Klebsiella pneumoniae
Experiment: Antibacterial activity against extended-spectrum beta-lactamase-producing Klebsiella pneumoniae isolate 12-4
Assay type: functional
Summary of the method: as §1

SMILES | MIC
CO/N=C1\CN(c2c(F)cc3c(=O)c(C(=O)O)cn4c3c2OC[C@@H]4C)CCC1N (stereo partly specified) | 128 µg/mL (≈ 317 µM)

Test system: Klebsiella pneumoniae
Experiment: Antibacterial activity against extended-spectrum beta-lactamase-producing Klebsiella pneumoniae isolate 12-2
Assay type: functional
Summary of the method: as §1

SMILES | MIC
CO/N=C1\CN(c2c(F)cc3c(=O)c(C(=O)O)cn4c3c2OC[C@@H]4C)CCC1N (stereo partly specified) | 16 µg/mL (≈ 39.6 µM)

Test system: Klebsiella pneumoniae
Experiment: Antibacterial activity against extended-spectrum beta-lactamase-producing Klebsiella pneumoniae isolate 12-1
Assay type: functional
Summary of the method: as §1

SMILES | MIC
CO/N=C1\CN(c2c(F)cc3c(=O)c(C(=O)O)cn4c3c2OC[C@@H]4C)CCC1N (stereo partly specified) | 0.5 µg/mL (≈ 1.24 µM)

Test system: Klebsiella pneumoniae
Experiment: Antibacterial activity against Klebsiella pneumoniae isolate 12-4
Assay type: functional
Summary of the method: as §1

SMILES | MIC
CO/N=C1\CN(c2c(F)cc3c(=O)c(C(=O)O)cn4c3c2OC[C@@H]4C)CCC1N (stereo partly specified) | 1 µg/mL (≈ 2.47 µM)

Test system: Klebsiella pneumoniae
Experiment: Antibacterial activity against Klebsiella pneumoniae isolate 12-2
Assay type: functional
Summary of the method: as §1

SMILES | MIC
CO/N=C1\CN(c2c(F)cc3c(=O)c(C(=O)O)cn4c3c2OC[C@@H]4C)CCC1N (stereo partly specified) | 1 µg/mL (≈ 2.47 µM)

Test system: Klebsiella pneumoniae
Experiment: Antibacterial activity against Klebsiella pneumoniae isolate 12-1
Assay type: functional
Summary of the method: as §1

SMILES | MIC
CO/N=C1\CN(c2c(F)cc3c(=O)c(C(=O)O)cn4c3c2OC[C@@H]4C)CCC1N (stereo partly specified) | 8 µg/mL (≈ 19.8 µM)
